This note sets out measurements from ChEMBL document CHEMBL1129507, “Betulinic acid derivatives: a new class of human immunodeficiency virus type 1 specific inhibitors with a new mode of action” (J Med Chem, 1996).

Test [1] has as its system MT4. The experiment in a line: Ability to inhibit the cytopathic effect induced by HIV-1 infection in MT-4 cells; NA=not active. It is filed as functional, cell-based, Homo sapiens. The gist of the method:
(§1)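 MT-4 cells infected with HIV-1 strain IIIB/LAI. Protection from virus-induced cytopathogenicity measured by the MTT method. IC50 is the concentration giving 50% protection, mean of at least two experiments.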

The subject of test [2] is CCRF-CEM. The experiment in a line: Ability to inhibit the cytopathic effect induced by HIV-1 infection in CEM T-lymphoblastoid tumor cell line; NA=not active. It is filed as functional, cell-based, Homo sapiens. The method, boiled down:
(§2)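 CEM 4 cells in RPMI 1640 with 10% heat-inactivated FCS, penicillin, streptomycin, glutamine and polybrene (2 µg/mL), 37 °C, 5% CO2. Compound dilutions or PBS preincubated with cells for 1 h, then infected with HIV-1 IIIB/LAI (100-200 CCID50) and cultured ≥5 days. Mock-infected parallel cultures for cytotoxicity. Absorbance read at 540 nm; IC50 for 50% protection against cytopathogenicity, mean of ≥2 experiments.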

Test [3] deals with CCRF-CEM. As to the kind of experiment: Ability to inhibit the cytopathic effect induced by HIV-1 infection in CEM T-lymphoblastoid tumor cell line. It is filed as functional, cell-based. The following applies: Homo sapiens. The gist of the method:
as §2

Test [4] relates to MT4. The experiment in a line: Ability to inhibit the cytopathic effect induced by HIV-1 infection in MT-4 cells. Format: functional, cell-based. The following applies: Homo sapiens. The method, boiled down: as §1

Take `C=C(C)[C@@H]1CC[C@]2(C(=O)OCCCCCCCCCCC(=O)O)CC[C@]3(C)[C@H](CCC4[C@@]5(C)CC[C@H](O)C(C)(C)[C@@H]5CC[C@]43C)[C@@H]12` (stereo partly specified): the IC50 entry in test [1] and in test [2] was “Not Active” throughout.
As for `C=C(C)[C@@H]1CC[C@]2(C(=O)NCCCCCCCCCCC(=O)O)CC[C@]3(C)[C@H](CCC4[C@@]5(C)CC[C@H](OC)C(C)(C)[C@@H]5CC[C@]43C)[C@@H]12` (stereo partly specified), the IC50 result in test [1] and in test [2] was “Not Active” throughout.
In the case of `C=C(CN1CCCC1)[C@@H]1CC[C@]2(C(=O)NCCCCCCCCCCC(=O)O)CC[C@]3(C)[C@H](CCC4[C@@]5(C)CC[C@H](O)C(C)(C)[C@@H]5CC[C@]43C)[C@@H]12` (stereo partly specified), the values for the IC50 in test [3] and in test [4] were 1 µM and 0.42 µM, respectively.
With `CC(=O)[C@@H]1CC[C@]2(C(=O)NCCCCCCCCCCC(=O)O)CC[C@]3(C)C(CCC4[C@@]5(C)CCC(O)C(C)(C)C5CC[C@]43C)C12` (stereo partly specified), the IC50 in test [3] turned out to be 12 µM.
As for `C=C(C)[C@@H]1CC[C@]2(NC(=O)NCCCCCCCCCC(=O)O)CC[C@]3(C)[C@H](CCC4[C@@]5(C)CC[C@H](O)C(C)(C)[C@@H]5CC[C@]43C)[C@@H]12` (stereo partly specified), the IC50 result in test [1] and in test [2] was “Not Active” throughout.
On to `C=C(CNCCO)[C@@H]1CC[C@]2(C(=O)NCCCCCCCCCCC(=O)O)CC[C@]3(C)[C@H](CCC4[C@@]5(C)CC[C@H](O)C(C)(C)[C@@H]5CC[C@]43C)[C@@H]12` (stereo partly specified), for which the IC50 in test [3] was 5.75 µM; in test [4] it was 2 µM.
For `C=C(C)[C@@H]1CC[C@]2(C(=O)NCCCCCCCCCCC(=O)O)CC[C@]3(C)[C@H](CCC4[C@@]5(C)CC[C@H](N)C(C)(C)[C@@H]5CC[C@]43C)[C@@H]12` (stereo partly specified), in test [2], the IC50 entry is given as “Not Active”.
Turning to `CC(C)[C@@H]1CC[C@]2(C(=O)NCCCCCCCCCCC(=O)O)CC[C@]3(C)C(CC[C@@H]4[C@@]5(C)CCC(O)C(C)(C)C5CC[C@]43C)C12` (stereo partly specified), the values for the IC50 in test [3] and in test [4] were 1.5 µM and 0.58 µM, respectively.
For `C=C(C)[C@@H]1CC[C@]2(C(=O)NCCCCCCCCCCC(=O)O)CC[C@]3(C)[C@H](CCC4[C@@]5(C)CC[C@H](O)C(C)(C)[C@@H]5CC[C@]43C)[C@@H]12` (stereo partly specified), the figures for the IC50 in test [3] and in test [4] were 0.23 µM and 0.44 µM, respectively.
The matching figures for `C=C(C)[C@@H]1CC[C@]2(C(=O)NCCCCCCCCCCC(=O)O)CC[C@]3(C)[C@H](CCC4[C@@]5(C)CCC(=O)C(C)(C)[C@@H]5CC[C@]43C)[C@@H]12` (stereo partly specified): 1.2 µM and 0.33 µM.
`C=C(CNC(C)=O)[C@@H]1CC[C@]2(C(=O)NCCCCCCCCCCC(=O)O)CC[C@]3(C)[C@H](CCC4[C@@]5(C)CC[C@H](O)C(C)(C)[C@@H]5CC[C@]43C)[C@@H]12` (stereo partly specified): the figures for the IC50 in test [3] and in test [4] were 1.25 µM and 0.26 µM, respectively.
Take `C=C(C)[C@@H]1CC[C@]2(C(=O)NCCCCCCCCCCC(=O)O)CC[C@]3(C)C(CC[C@@H]4[C@@]5(C)C=C(O)C(=O)C(C)(C)C5CC[C@]43C)C12` (stereo partly specified): the IC50 in test [3] was 3 µM.
As to `C=C(CSCCO)[C@@H]1CC[C@]2(C(=O)NCCCCCCCCCCC(=O)O)CC[C@]3(C)[C@H](CCC4[C@@]5(C)CC[C@H](O)C(C)(C)[C@@H]5CC[C@]43C)[C@@H]12` (stereo partly specified), the values for the IC50 in test [3] and in test [4] were 0.29 µM and 0.27 µM, respectively.
`C=C(C)[C@@H]1CC[C@]2(C(=O)NCCCCCCCCCCC(=O)O)CC[C@]3(C)[C@H](CCC4[C@@]5(C)CC[C@@H](O)C(C)(C)[C@@H]5CC[C@]43C)[C@@H]12` (stereo partly specified): the values for the IC50 in test [3] and in test [4] were 3 µM and 2.52 µM, respectively.
For `C=C(C)[C@@H]1CC[C@]2(C(=O)NCCCCCCCCCCC(=O)O)CC[C@]3(C)C(CC[C@@H]4[C@@]5(C)CC=CC(C)(C)C5CC[C@]43C)C12` (stereo partly specified), the IC50 amounted to 1.8 µM in test [3] and 2.6 µM in test [4].
On the same counts, the results for `C=C(CSCCN(CC)CC)[C@@H]1CC[C@]2(C(=O)NCCCCCCCCCCC(=O)O)CC[C@]3(C)[C@H](CCC4[C@@]5(C)CC[C@H](O)C(C)(C)[C@@H]5CC[C@]43C)[C@@H]12` (stereo partly specified) are 1 µM and 0.63 µM.
For `CC1(C)C(O)CC[C@@]2(C)C1CC[C@]1(C)C2CCC2C3[C@H](C(=O)O)CC[C@]3(C(=O)NCCCCCCCCCCC(=O)O)CC[C@]21C` (stereo partly specified), the IC50 in test [3] was 50 µM; in test [4], 9 µM.
For `C=C(CN)[C@@H]1CC[C@]2(C(=O)NCCCCCCCCCCC(=O)O)CC[C@]3(C)[C@H](CCC4[C@@]5(C)CC[C@H](O)C(C)(C)[C@@H]5CC[C@]43C)[C@@H]12` (stereo partly specified), the IC50 entry in test [2] is reported as “Not Active”.
`C=C(CO)[C@@H]1CC[C@]2(C(=O)NCCCCCCCCCCC(=O)O)CC[C@]3(C)[C@H](CCC4[C@@]5(C)CC[C@H](O)C(C)(C)[C@@H]5CC[C@]43C)[C@@H]12` (stereo partly specified): the IC50 worked out at 0.2 µM in test [3] and 0.38 µM in test [4].
`C=C(CNCC(=O)O)[C@@H]1CC[C@]2(C(=O)NCCCCCCCCCCC(=O)O)CC[C@]3(C)[C@H](CCC4[C@@]5(C)CC[C@H](O)C(C)(C)[C@@H]5CC[C@]43C)[C@@H]12` (stereo partly specified): the IC50 result in test [2] is on record as “Not Active”.
Consider `C=C(C)[C@@H]1CC[C@]2(NC(=O)CCCCCCCCCCC(=O)O)CC[C@]3(C)[C@H](CCC4[C@@]5(C)CC[C@H](O)C(C)(C)[C@@H]5CC[C@]43C)[C@@H]12` (stereo partly specified), for which the IC50 result in test [1] and in test [2] was “Not Active” each time.
Take `C=C(C)[C@@H]1CC[C@]2(C(=O)NCCCCCCCCCCC(=O)O)CC[C@]3(C)C(CCC4[C@@]5(C)CC(O)C(O)C(C)(C)C5CC[C@]43C)C12` (stereo partly specified): the IC50 result in test [2] was “Not Active”.
For `C=C(C)[C@@H]1CC[C@]2(C(=O)N(C)CCCCCCCCCCC(=O)O)CC[C@]3(C)[C@H](CCC4[C@@]5(C)CC[C@H](O)C(C)(C)[C@@H]5CC[C@]43C)[C@@H]12` (stereo partly specified), the IC50 entry in test [1] and in test [2] was “Not Active” in each case.
With `C=C(C)[C@@H]1CC[C@]2(CNCCCCCCCCCCC(=O)O)CC[C@]3(C)[C@H](CCC4[C@@]5(C)CC[C@H](O)C(C)(C)[C@@H]5CC[C@]43C)[C@@H]12` (stereo partly specified), in test [2], the IC50 result is reported as “Not Active”.
Consider `C=C(CSc1ccc(F)cc1)[C@@H]1CC[C@]2(C(=O)NCCCCCCCCCCC(=O)O)CC[C@]3(C)[C@H](CCC4[C@@]5(C)CC[C@H](O)C(C)(C)[C@@H]5CC[C@]43C)[C@@H]12` (stereo partly specified), for which the IC50 turned out to be 2 µM in test [3] and 1.37 µM in test [4].
As to `C=C(CSCC(=O)O)[C@@H]1CC[C@]2(C(=O)NCCCCCCCCCCC(=O)O)CC[C@]3(C)[C@H](CCC4[C@@]5(C)CC[C@H](O)C(C)(C)[C@@H]5CC[C@]43C)[C@@H]12` (stereo partly specified), the IC50 in test [4] was 1.61 µM; in test [2], “Not Active”.
Regarding `C=C(C)[C@@H]1CC[C@]2(C(=O)NCCCCCCCCCCC(=O)O)CC[C@]3(C)[C@H](CCC4[C@@]5(C)CCCC(C)(C)[C@@H]5CC[C@]43C)[C@@H]12` (stereo partly specified), in test [2], the IC50 result was “Not Active”.
